{"data": "Experimental data collected from several papers", "CYP3A7": "Cytochrome P450 3A7 (CYP3A7, Homo sapiens, UniProt P24462)", "note": "Compare with care: the assays were run in different laboratories."}
{"SMILES": "COC(=O)N[C@H](C(=O)NN(CC[C@@]1(Cc2ccccc2)C(=O)N([C@H]2c3ccccc3C[C@H]2O)C[C@@H]1O)Cc1ccc(Br)cc1)C(C)(C)C", "target or system": "MT4", "test": "cell growth or viability, XTT", "conditions": "5 days", "endpoint": "CC50", "value": "> 50 µM"}
{"SMILES": "CC[C@H](C)[C@H]1C(=O)N2CCC[C@H]2C(=O)O[C@H](C(C)(C)C)C[C@@H](C)C[C@H](O)C(C)(C)C2=N[C@@H](CCC(=O)N[C@@H](Cc3ccc(OC)cc3)C(=O)N(C)[C@@H](C)C(=O)N1C)CS2", "test": "metabolic stability", "system": "female CD-1 mouse, liver microsomes", "conditions": "1 µM, 0 h, pH 7.4", "endpoint": "compound remaining", "value": "100%"}
{"SMILES": "N=c1c2c(-c3ccccc3)c(-c3ccccc3)n(Cc3ccccc3)c2ncn1[C@H]1CC[C@H](O)CC1", "test": "metabolic stability", "system": "CD-1 mouse, hepatocytes", "conditions": "1 µM, 4 h", "endpoint": "compound remaining", "value": "103%"}
{"SMILES": "C=C(C)[C@@]12O[C@@]3(/C=C/C=C/CCCCC)O[C@@H]1[C@@H]1[C@@H]4O[C@]4(CO)[C@@H](O)[C@]4(O)C(=O)C(C)=C[C@H]4[C@@]1(O3)[C@H](C)[C@H]2OC(=O)/C=C/c1ccc(O)cc1", "target or system": "MT4", "test": "cell growth or viability, ATP luminescence", "conditions": "96 h", "endpoint": "IC50", "value": "> 0.034 µM"}
{"SMILES": "C=C(C)[C@]12C[C@@H](COC(=O)c3ccccc3)[C@@]34OC5(O[C@@H]1[C@@H]3[C@@H]1O[C@]1(CO)[C@@H](O)[C@@]1(O)[C@H]4[C@H]([C@H](C)[C@@H]1OC(=O)c1ccccc1)[C@H](C)CCCCCC[C@H]5O)O2", "target or system": "MT4", "test": "cell growth or viability, ATP luminescence", "endpoint": "CC50", "value": "> 7 µM"}
{"SMILES": "C=C(C)[C@@]1(O)[C@H](OC(=O)/C=C/C=C/C=C/CCC)[C@@H]2[C@@H]3O[C@]3(CO)[C@@H](O)[C@]3(O)C(=O)C(C)=C[C@H]3[C@@]2(O)[C@H](C)[C@H]1OC(=O)/C=C/c1ccc(O)c(OC)c1", "target or system": "MT4", "test": "cell growth or viability, ATP luminescence", "conditions": "96 h", "endpoint": "IC50", "value": "> 0.034 µM"}
{"SMILES": "O=C(O)C(F)(F)C(F)(F)C(F)(F)C(F)(F)C(F)(F)C(F)(F)C(F)(F)F", "target or system": "CYP3A7", "test": "enzyme activity, inhibitor", "conditions": "100 µM, pH 7.4", "endpoint": "inhibition", "value": "35.8%"}
{"SMILES": "C=C(C)[C@@]1(O)[C@H](OC(=O)/C=C/C=C/CCCCC)[C@@H]2[C@@H]3O[C@]3(CO)[C@@H](O)[C@]3(O)C(=O)C(C)=C[C@H]3[C@@]2(O)[C@H](C)[C@H]1OC(=O)/C=C/c1ccccc1", "target or system": "MT4", "test": "cell growth or viability, ATP luminescence", "conditions": "96 h", "endpoint": "IC50", "value": "> 0.034 µM"}
{"SMILES": "CCCCCC/C=C/CC(=O)O[C@@]12[C@H](OC(=O)c3ccccc3)[C@@H](C)[C@]3(O)[C@@H]4C=C(C)C(=O)[C@@]4(O)[C@H](O)C(CO)=C[C@H]3[C@@H]1C2(C)C", "target or system": "MT4", "test": "cell growth or viability, ATP luminescence", "endpoint": "CC50", "value": "> 7 µM"}
{"SMILES": "O=C(c1ccc(F)cc1F)N1CCC(NCCSC(c2ccc(F)cc2)c2ccc(F)cc2)CC1", "test": "metabolic stability", "system": "mouse, liver microsomes", "conditions": "10 µM, 1 h, pH 7.4", "endpoint": "compound remaining", "value": "~30%"}
{"SMILES": "Cc1ncc2n1-c1ccc(Cl)cc1C(c1ccccc1F)=NC2", "test": "metabolic stability", "system": "male rat, liver microsomes", "conditions": "1 µM, 30 min", "endpoint": "compound remaining", "value": "< 7%"}
{"SMILES": "C=C(C)[C@@]12O[C@@]3(/C=C/C=C/C=C/CCC)O[C@@H]1[C@@H]1[C@@H]4O[C@]4(CO)[C@@H](O)[C@]4(O)C(=O)C(C)=C[C@H]4[C@@]1(O3)[C@H](C)[C@H]2OC(=O)/C=C/c1ccc(O)c(OC)c1", "target or system": "MT4", "test": "cell growth or viability, ATP luminescence", "conditions": "96 h", "endpoint": "IC50", "value": "> 0.034 µM"}
{"SMILES": "O=S(=O)(O)C(F)(F)C(F)(F)C(F)(F)C(F)(F)C(F)(F)C(F)(F)C(F)(F)C(F)(F)F", "target or system": "CYP3A7", "test": "enzyme activity, inhibitor, fluorescence", "endpoint": "IC50", "value": "20.4 µM"}
{"SMILES": "C=C(C)[C@@]12O[C@@]3(c4ccccc4)O[C@@H]1[C@@H]1[C@@H]4O[C@]4(CO)[C@@H](O)[C@]4(O)C(=O)C(C)=C[C@H]4[C@@]1(O3)[C@H](C)[C@H]2OC(=O)/C=C/C=C/C=C/CCC", "target or system": "MT4", "test": "cell growth or viability, ATP luminescence", "conditions": "96 h", "endpoint": "IC50", "value": "> 0.034 µM"}
{"SMILES": "COC(=O)N[C@H](C(=O)NN(CC[C@@]1(Cc2ccccc2)C(=O)N([C@H]2c3ccccc3C[C@H]2O)C[C@@H]1O)Cc1ccc(-c2ccncc2)cc1)C(C)(C)C", "target or system": "MT4", "test": "cell growth or viability, XTT", "conditions": "5 days", "endpoint": "CC50", "value": "> 50 µM"}
{"SMILES": "Cc1ncc2n1-c1ccc(Cl)cc1C(c1ccccc1F)=NC2", "test": "metabolic stability", "system": "Sprague-Dawley rat, hepatocytes", "conditions": "1 µM, 4 h", "endpoint": "compound remaining", "value": "0.3%"}
{"SMILES": "C=C(C)[C@@]12O[C@@]3(/C=C/C=C/CCCCC)O[C@@H]1[C@@H]1[C@@H]4O[C@]4(CO)[C@@H](O)[C@]4(O)C(=O)C(C)=C[C@H]4[C@@]1(O3)[C@H](C)[C@H]2OC(=O)/C=C/c1ccc(O)c(OC)c1", "target or system": "MT4", "test": "cell growth or viability, ATP luminescence", "conditions": "96 h", "endpoint": "IC50", "value": "> 0.034 µM"}
{"SMILES": "CC[C@H](C)[C@H]1C(=O)N2CCC[C@H]2C(=O)O[C@H](C(C)(C)C)C[C@@H](C)C[C@H](O)[C@H](C)C2=N[C@@H](CCC(=O)N[C@@H](Cc3ccc(OC)cc3)C(=O)N(C)[C@@H](C)C(=O)N1C)CS2", "test": "metabolic stability", "system": "female CD-1 mouse, liver microsomes", "conditions": "1 µM, 0 h, pH 7.4", "endpoint": "compound remaining", "value": "100%"}
{"SMILES": "CCCC/C=C/C=C/CC(=O)O[C@@]12[C@H](OC(=O)c3ccccc3)[C@@H](C)[C@@]3(O)[C@@H](C=C(CO)C[C@]4(O)C(=O)C(C)=C[C@@H]34)[C@@H]1C2(C)C", "target or system": "MT4", "test": "cell growth or viability, ATP luminescence", "endpoint": "CC50", "value": "> 7 µM"}
{"SMILES": "O=S(=O)(O)C(F)(F)C(F)(F)C(F)(F)C(F)(F)C(F)(F)C(F)(F)F", "target or system": "CYP3A7", "test": "enzyme activity, inhibitor", "conditions": "100 µM, pH 7.4", "endpoint": "inhibition", "value": "48.8%"}
